We go through 4 compounds from ChEMBL document CHEMBL4376812 (J Med Chem, 2019).

Calls of active or inactive are those of the source. The rule behind the calls is not given here.

For data set [1], the species on record is Homo sapiens. The data set can be described thus: Selectivity ratio of IC50 for c-kit (unknown origin) to IC50 for His-tagged recombinant human TYK2 pseudokinase JH2 domain (575-869 residues) incubated for 1 hr by HTRF assay. Conditions: tested as the 2H-labelled form. In general terms: TR-FRET usually uses a lanthanide donor and a delayed reading to cut background.

The species entered for data set [2] is Homo sapiens. The data set can be described thus: Selectivity ratio of IC50 for JAK2 in GM-CSF-stimulated human TF-1 cells to IC50 for TYK2 JH2 domain in human PBMC assessed as decrease in IFNalpha-induced STAT5 phosphorylation. Conditions: tested as the 2H-labelled form.
The species named for data set [3] is Homo sapiens. The data set can be described thus: Selectivity ratio of IC50 for JAK1/JAK3 in human PBMC assessed as decrease in IL2-induced STAT5 phosphorylation in CD3+ T cells to IC50 for TYK2 JH2 domain in human PBMC assessed as decrease in IFNalpha-induced STAT5 phosphorylation. Type of data set: cell-based. To be noted: tested as the 2H-labelled form. The method in brief: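 Human PBMC were stimulated with IL-2 (JAK1/JAK3) or IFNα (TYK2), and STAT5 phosphorylation in CD3⁺ T-cells was the end point. The ratio is IL-2 IC50 over IFNα IC50, with means from at least three separate experiments.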

Data set [4] has as its system Mus musculus. The data set is described as follows: Protection against IL23-induced acanthosis C57BL/6 mouse assessed as reduction in ear swelling at 30 mg/kg, po via gavage bid for 9 days with first dose given prior to first IL23 challenge and twice a day thereafter by caliper method. Format: functional, organism-based. Conditions: tested as the 2H-labelled form.
Data set [5] relates to Mus musculus. The data set can be described thus: Protection against IL23-induced acanthosis C57BL/6 mouse assessed as inhibition of inflammatory cellular infiltration at 30 mg/kg, po via gavage bid for 9 days with first dose given prior to first IL23 challenge and twice a day thereafter by H and E staining based analysis. Type of data set: functional, organism-based. To be noted: tested as the 2H-labelled form. The method in brief:
(§1)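 IL-23 was injected intradermally into mouse ears repeatedly to drive acanthosis. Test agent was given orally twice daily for 9 days at 7.5, 15 or 30 mg/kg in EtOH:TPGS:PEG300 (5:5:90), with an anti-IL-23 adnectin as positive control. Epidermal hyperplasia and cellular infiltration were scored histologically. Eight mice per group; means ± SEM; one-way ANOVA.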

The subject of data set [6] is Mus musculus. The data set is described as follows: Protection against IL23-induced acanthosis C57BL/6 mouse assessed as reduction in ear swelling at 15 mg/kg, po via gavage bid for 9 days with first dose given prior to first IL23 challenge and twice a day thereafter by caliper method. Type of data set: functional, organism-based. To be noted: tested as the 2H-labelled form.

The test system of data set [7] is Mus musculus. The data set can be described thus: Protection against IL23-induced acanthosis C57BL/6 mouse assessed as inhibition in IL-17A mRNA expression in ear skin compound dosed orally via gavage bid for 9 days with first dose given prior to first IL23 challenge and twice a day thereafter by qRT-PCR analysis. Format: functional, organism-based. Conditions: tested as the 2H-labelled form. The procedure, abridged:
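Mice given repeated intradermal IL-23 injections into the ears to induce acanthosis. Oral dosing twice daily for 9 days at 7.5, 15 or 30 mg/kg in 5:5:90 EtOH:TPGS:PEG300 vehicle; anti-IL-23 adnectin served as positive control. Skin biopsies analysed by quantitative PCR for IL-17A expression. Eight mice per group; means ± SEM; one-way ANOVA.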

Data set [8] relates to Mus musculus. The data set can be described thus: Protection against IL23-induced acanthosis C57BL/6 mouse assessed as inhibition in epidermal hyperplasia at 30 mg/kg, po via gavage bid for 9 days with first dose given prior to first IL23 challenge and twice a day thereafter by H and E staining based analysis. Conditions: tested as the 2H-labelled form. Type of data set: functional, organism-based. The procedure, abridged:
(§2)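 IL-23 was injected intradermally and repeatedly into mouse ears. Compound was dosed orally twice daily for 9 days in EtOH:TPGS:PEG300 (5:5:90), at 7.5, 15 or 30 mg/kg. Histological scoring covered epidermal hyperplasia and inflammatory infiltration. Eight mice per group; means ± SEM; one-way ANOVA.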

Data set [9] relates to Mus musculus. The data set is described as follows: Protection against IL23-induced acanthosis C57BL/6 mouse assessed as inhibition of inflammatory cellular infiltration compound dosed orally via gavage bid for 9 days with first dose given prior to first IL23 challenge and twice a day thereafter by H and E staining based analysis. Format: functional, organism-based. Conditions: tested as the 2H-labelled form. The procedure, abridged:
as §1

The subject of data set [10] is Mus musculus. The data set can be described thus: Protection against IL23-induced acanthosis C57BL/6 mouse assessed as inhibition in IL-23 mRNA expression in ear skin compound dosed orally via gavage bid for 9 days with first dose given prior to first IL23 challenge and twice a day thereafter by qRT-PCR analysis. Format: functional, organism-based. Conditions: tested as the 2H-labelled form. The method in brief: (§3)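 IL-23 was injected intradermally and repeatedly into mouse ears to induce psoriasis-like acanthosis. Compound was given orally twice daily for 9 days in EtOH:TPGS:PEG300 (5:5:90), at 7.5, 15 and 30 mg/kg. Skin biopsies were analysed for cytokine transcripts (IL-17A, IL-21, IL-12/IL-23 subunits) by quantitative PCR. Eight mice per group.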
(Real-time PCR tracks product formation cycle by cycle.)

Data set [11] relates to Mus musculus. The data set can be described thus: Protection against IL23-induced acanthosis C57BL/6 mouse assessed as inhibition in IL-21 mRNA expression in ear skin compound dosed orally via gavage bid for 9 days with first dose given prior to first IL23 challenge and twice a day thereafter by qRT-PCR analysis. Conditions: tested as the 2H-labelled form. Type of data set: functional, organism-based. The method in brief:
as §3

Data set [12] deals with Mus musculus. The data set is described as follows: Protection against IL23-induced acanthosis C57BL/6 mouse assessed as inhibition in IL-12 mRNA expression in ear skin compound dosed orally via gavage bid for 9 days with first dose given prior to first IL23 challenge and twice a day thereafter by qRT-PCR analysis. Format: functional, organism-based. To be noted: tested as the 2H-labelled form. The procedure, abridged:
as §3

Data set [13] has as its system Mus musculus. The data set can be described thus: Protection against IL23-induced acanthosis C57BL/6 mouse assessed as inhibition in epidermal hyperplasia compound dosed orally via gavage bid for 9 days with first dose given prior to first IL23 challenge and twice a day thereafter by H and E staining based analysis. Type of data set: functional, organism-based. Conditions: tested as the 2H-labelled form. The procedure, abridged:
as §2

Data set [14] deals with Mus musculus. The data set can be described thus: Protection against IL23-induced acanthosis in C57BL/6 mouse assessed as reduction in ear swelling compound dosed orally via gavage bid for 9 days with first dose given prior to first IL23 challenge and twice a day thereafter by caliper method. Type of data set: functional, organism-based. To be noted: tested as the 2H-labelled form.

The target in a further data set is JAK3/JAK1 (Homo sapiens, UniProt P23458+P52333). The data set can be described thus: Inhibition of JAK1/JAK3 in human PBMC assessed as decrease in IL2-induced STAT5 phosphorylation in CD3+ T cells preincubated for 1 hr followed by stimulation with IL2 for 15 mins by flow cytometry. Type of data set: cell-based. The procedure, abridged:
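Human cytokine signalling assay: IL-2 stimulation (JAK1/JAK3), with STAT5 phosphorylation in CD3⁺ T-cells measured as the end point. Read as IC50; mean of at least three separate experiments.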

Data set [15] addresses T1, Tyrosine-protein kinase JAK3 (Homo sapiens, UniProt P52333).
T1 sequence (P52333 whole entry): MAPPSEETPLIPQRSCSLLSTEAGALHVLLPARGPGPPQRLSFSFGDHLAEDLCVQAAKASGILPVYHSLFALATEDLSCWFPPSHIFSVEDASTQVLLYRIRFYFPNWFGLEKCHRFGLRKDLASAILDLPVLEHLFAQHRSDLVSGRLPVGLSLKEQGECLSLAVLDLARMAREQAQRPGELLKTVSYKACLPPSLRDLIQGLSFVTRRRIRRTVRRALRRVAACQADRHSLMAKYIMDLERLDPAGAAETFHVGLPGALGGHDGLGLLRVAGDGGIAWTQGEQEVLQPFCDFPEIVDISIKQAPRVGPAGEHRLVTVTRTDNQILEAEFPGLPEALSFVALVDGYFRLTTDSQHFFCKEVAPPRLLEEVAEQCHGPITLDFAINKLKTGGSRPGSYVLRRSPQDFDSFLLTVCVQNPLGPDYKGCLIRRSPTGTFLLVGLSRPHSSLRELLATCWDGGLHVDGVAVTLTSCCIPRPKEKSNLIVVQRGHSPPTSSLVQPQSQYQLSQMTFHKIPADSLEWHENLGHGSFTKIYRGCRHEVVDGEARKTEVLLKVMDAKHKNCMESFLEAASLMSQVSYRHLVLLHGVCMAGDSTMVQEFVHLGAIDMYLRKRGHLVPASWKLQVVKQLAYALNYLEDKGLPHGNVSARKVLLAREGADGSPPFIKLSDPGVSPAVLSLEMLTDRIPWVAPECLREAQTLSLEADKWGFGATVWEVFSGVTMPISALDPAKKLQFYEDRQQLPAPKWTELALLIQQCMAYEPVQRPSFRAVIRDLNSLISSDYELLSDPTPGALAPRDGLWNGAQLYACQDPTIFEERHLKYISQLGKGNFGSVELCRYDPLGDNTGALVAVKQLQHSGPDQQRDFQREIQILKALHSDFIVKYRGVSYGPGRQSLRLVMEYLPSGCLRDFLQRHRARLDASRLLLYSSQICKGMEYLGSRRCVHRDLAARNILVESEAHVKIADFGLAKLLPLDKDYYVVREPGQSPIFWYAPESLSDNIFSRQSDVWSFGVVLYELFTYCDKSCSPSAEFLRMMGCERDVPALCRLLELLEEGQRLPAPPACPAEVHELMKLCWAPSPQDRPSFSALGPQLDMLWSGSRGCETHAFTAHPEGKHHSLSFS
The data set can be described thus: Inhibition of fluorescein labeled probe binding to human recombinant JAK3 JH1 domain incubated for 1 hr by HTRF assay. The procedure, abridged:
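HTRF competition binding assay: displacement of a fluorescent probe from human recombinant JAK3 JH1 domain. IC50 for 50% inhibition of HTRF signal derived by nonlinear regression.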

Data set [16] deals with Tyrosine-protein kinase JAK2 (Homo sapiens, UniProt O60674). The data set can be described thus: Inhibition of JAK2 in GM-CSF-stimulated human TF-1 cells. Type of data set: cell-based.
Data set [17] can be described thus: Permeability coefficient, Kp across apical to basolateral side in human Caco2 cells. Format: ADME, cell-based. Conditions: Caco-2, read-out: permeability. The method in brief:
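Caco-2 monolayer permeability measured in both directions, apical-to-basal and basal-to-apical, reported as Pc in nm/s. An efflux ratio was calculated from the two directions.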

The target in a further data set is JAK1/TYK2 (Homo sapiens, UniProt P23458+P29597). The data set can be described thus: Inhibition of JAK1/TYK2 in human Kit225 T cells assessed as inhibition of STAT phosphorylation by luciferase reporter assay. Format: cell-based. The method in brief:
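T-cells carrying a stably integrated STAT-dependent luciferase reporter were stimulated with IFNα or IL-23 to measure TYK2/JAK1-dependent signalling. Dose–response curves gave IC50.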

The target of data set [18] is Non-receptor tyrosine-protein kinase TYK2 (Mus musculus, UniProt Q9R117). The data set can be described thus: Inhibition of TYK2 in mouse whole blood assessed as decrease in IFNalpha-induced STAT1 phosphorylation preincubated for 1 hr followed by stimulation with IFN-alpha for 15 mins by fluorescence analysis. Format: tissue-based. The procedure, abridged:
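Mouse whole blood stimulated with IFNα; STAT1 phosphorylation was measured by cellular staining and flow cytometry. Read as IC50.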

Data set [19] addresses Voltage-gated inwardly rectifying potassium channel KCNH2 (Homo sapiens, UniProt Q12809). The data set is described as follows: Inhibition of human ERG by in vitro ion channel flux assay.
Data set [20] concerns the target Non-receptor tyrosine-protein kinase TYK2 (Homo sapiens, UniProt P29597). The data set is described as follows: Inhibition of TYK2 in human whole blood assessed as decrease in IFNalpha-induced STAT5 phosphorylation preincubated for 1 hr followed by stimulation with IFN-alpha for 15 mins by fluorescence analysis. Type of data set: tissue-based. The method in brief:
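Human whole blood stimulated with IFNα; STAT5 phosphorylation was read in cells by staining and flow cytometry. IC50 from dose–response; mean of at least three experiments.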

Data set [21] can be described thus: Metabolic stability in mouse liver microsomes assessed as compound remaining incubated for 10 mins. Format: ADME, Microsome. To be noted: read-out: Stability. The procedure, abridged:
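Mouse liver microsomal stability, reported as percent of parent remaining after a 10 min incubation. Values are means of at least three experiments unless otherwise noted.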
(Microsomes from liver hold many membrane-bound enzymes, among them those of drug oxidation.)

JAK3/JAK1, sequence (P23458 whole entry, one chain of several): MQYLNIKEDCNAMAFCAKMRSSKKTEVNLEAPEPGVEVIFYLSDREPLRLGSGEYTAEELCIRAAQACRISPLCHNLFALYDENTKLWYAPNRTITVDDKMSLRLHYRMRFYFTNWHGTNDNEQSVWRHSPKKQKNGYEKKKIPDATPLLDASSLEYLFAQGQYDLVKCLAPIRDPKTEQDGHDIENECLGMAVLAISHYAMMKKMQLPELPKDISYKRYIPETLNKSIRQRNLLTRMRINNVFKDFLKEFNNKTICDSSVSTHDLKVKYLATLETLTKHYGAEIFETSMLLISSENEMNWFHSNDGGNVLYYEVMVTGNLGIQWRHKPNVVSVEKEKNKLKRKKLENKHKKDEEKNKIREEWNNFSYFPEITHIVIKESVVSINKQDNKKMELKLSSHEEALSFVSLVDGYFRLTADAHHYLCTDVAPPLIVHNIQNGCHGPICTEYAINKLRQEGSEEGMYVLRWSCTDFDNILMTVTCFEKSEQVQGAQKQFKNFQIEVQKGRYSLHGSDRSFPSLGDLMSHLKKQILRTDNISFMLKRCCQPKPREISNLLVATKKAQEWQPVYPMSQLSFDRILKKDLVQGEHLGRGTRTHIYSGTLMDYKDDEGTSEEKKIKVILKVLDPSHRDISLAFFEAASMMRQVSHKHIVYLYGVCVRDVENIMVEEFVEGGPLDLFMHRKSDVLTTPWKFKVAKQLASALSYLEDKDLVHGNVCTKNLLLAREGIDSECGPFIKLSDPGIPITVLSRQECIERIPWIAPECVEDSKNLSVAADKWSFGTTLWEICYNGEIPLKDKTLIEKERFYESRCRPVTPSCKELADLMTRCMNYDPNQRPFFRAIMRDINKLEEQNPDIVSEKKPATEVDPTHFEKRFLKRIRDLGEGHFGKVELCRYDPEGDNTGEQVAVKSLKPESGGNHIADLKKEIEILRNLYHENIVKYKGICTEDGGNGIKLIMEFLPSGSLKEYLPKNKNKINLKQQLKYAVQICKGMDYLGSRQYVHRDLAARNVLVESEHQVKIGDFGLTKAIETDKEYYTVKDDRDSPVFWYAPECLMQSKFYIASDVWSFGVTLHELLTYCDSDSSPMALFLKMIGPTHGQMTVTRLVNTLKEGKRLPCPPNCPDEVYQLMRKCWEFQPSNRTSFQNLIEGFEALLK
Non-receptor tyrosine-protein kinase TYK2 (Homo sapiens, UniProt P29597), sequence (P29597 whole entry): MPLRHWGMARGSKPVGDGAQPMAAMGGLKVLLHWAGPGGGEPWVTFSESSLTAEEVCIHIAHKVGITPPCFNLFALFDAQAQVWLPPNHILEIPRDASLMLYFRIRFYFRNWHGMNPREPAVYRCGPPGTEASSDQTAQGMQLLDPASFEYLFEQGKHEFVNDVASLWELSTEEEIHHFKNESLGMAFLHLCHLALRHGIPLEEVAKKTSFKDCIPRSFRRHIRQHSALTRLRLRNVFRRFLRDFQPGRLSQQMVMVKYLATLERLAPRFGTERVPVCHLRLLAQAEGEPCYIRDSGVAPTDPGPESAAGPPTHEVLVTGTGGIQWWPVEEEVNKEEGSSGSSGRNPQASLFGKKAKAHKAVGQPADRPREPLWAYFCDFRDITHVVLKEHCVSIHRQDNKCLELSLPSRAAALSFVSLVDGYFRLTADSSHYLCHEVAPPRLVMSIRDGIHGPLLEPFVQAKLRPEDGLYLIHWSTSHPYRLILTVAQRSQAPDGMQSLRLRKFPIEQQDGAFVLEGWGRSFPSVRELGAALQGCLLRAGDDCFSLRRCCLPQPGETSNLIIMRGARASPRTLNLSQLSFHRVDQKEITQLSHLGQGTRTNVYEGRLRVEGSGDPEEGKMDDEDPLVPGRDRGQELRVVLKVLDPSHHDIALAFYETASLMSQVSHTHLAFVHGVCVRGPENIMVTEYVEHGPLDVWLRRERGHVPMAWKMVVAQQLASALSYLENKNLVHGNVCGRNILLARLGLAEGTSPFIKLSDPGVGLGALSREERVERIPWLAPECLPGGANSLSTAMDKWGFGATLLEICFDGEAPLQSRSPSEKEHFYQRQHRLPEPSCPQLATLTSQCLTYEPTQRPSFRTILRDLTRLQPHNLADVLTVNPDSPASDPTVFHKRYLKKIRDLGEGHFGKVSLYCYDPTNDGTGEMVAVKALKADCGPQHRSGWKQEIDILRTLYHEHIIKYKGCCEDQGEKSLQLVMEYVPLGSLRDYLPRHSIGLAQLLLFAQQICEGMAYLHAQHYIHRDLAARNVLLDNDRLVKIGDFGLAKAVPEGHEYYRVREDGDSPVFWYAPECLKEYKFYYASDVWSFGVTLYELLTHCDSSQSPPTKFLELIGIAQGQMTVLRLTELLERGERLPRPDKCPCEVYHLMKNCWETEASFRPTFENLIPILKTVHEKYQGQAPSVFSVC
Voltage-gated inwardly rectifying potassium channel KCNH2, sequence (Q12809 whole entry): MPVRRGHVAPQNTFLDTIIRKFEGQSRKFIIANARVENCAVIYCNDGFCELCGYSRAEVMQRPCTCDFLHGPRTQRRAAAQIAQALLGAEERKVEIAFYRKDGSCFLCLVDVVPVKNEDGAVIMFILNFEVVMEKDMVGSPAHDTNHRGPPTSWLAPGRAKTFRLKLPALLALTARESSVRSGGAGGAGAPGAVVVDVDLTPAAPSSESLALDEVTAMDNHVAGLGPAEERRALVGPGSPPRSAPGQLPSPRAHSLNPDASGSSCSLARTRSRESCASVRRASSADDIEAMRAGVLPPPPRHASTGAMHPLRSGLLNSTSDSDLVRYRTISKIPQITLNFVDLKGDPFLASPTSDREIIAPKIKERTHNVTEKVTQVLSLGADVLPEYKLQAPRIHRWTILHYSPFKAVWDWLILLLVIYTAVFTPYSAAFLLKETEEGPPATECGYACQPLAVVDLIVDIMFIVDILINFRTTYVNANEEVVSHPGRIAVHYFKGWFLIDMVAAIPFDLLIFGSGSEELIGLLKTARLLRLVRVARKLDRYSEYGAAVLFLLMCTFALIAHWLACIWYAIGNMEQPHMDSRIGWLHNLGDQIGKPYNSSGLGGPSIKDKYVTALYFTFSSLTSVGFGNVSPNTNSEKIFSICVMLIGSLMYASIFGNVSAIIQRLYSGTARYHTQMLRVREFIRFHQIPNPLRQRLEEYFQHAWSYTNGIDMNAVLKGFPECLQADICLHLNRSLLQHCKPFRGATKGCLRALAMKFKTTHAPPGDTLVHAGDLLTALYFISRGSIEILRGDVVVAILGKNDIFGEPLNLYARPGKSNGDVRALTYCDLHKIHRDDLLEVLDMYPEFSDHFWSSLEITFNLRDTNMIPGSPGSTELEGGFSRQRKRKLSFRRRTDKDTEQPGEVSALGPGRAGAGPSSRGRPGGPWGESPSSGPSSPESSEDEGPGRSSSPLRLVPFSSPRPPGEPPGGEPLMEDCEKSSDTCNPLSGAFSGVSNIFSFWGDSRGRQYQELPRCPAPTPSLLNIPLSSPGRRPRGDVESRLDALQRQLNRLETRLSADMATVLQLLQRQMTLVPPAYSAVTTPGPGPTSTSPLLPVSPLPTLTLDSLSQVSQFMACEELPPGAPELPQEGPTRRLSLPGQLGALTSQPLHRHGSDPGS
JAK1/TYK2, sequence (P23458 whole entry): as the sequence (P23458 whole entry, one chain of several) above
JAK1/TYK2, sequence (P29597 whole entry): as the sequence (P29597 whole entry) above
Tyrosine-protein kinase JAK2, sequence (O60674 whole entry): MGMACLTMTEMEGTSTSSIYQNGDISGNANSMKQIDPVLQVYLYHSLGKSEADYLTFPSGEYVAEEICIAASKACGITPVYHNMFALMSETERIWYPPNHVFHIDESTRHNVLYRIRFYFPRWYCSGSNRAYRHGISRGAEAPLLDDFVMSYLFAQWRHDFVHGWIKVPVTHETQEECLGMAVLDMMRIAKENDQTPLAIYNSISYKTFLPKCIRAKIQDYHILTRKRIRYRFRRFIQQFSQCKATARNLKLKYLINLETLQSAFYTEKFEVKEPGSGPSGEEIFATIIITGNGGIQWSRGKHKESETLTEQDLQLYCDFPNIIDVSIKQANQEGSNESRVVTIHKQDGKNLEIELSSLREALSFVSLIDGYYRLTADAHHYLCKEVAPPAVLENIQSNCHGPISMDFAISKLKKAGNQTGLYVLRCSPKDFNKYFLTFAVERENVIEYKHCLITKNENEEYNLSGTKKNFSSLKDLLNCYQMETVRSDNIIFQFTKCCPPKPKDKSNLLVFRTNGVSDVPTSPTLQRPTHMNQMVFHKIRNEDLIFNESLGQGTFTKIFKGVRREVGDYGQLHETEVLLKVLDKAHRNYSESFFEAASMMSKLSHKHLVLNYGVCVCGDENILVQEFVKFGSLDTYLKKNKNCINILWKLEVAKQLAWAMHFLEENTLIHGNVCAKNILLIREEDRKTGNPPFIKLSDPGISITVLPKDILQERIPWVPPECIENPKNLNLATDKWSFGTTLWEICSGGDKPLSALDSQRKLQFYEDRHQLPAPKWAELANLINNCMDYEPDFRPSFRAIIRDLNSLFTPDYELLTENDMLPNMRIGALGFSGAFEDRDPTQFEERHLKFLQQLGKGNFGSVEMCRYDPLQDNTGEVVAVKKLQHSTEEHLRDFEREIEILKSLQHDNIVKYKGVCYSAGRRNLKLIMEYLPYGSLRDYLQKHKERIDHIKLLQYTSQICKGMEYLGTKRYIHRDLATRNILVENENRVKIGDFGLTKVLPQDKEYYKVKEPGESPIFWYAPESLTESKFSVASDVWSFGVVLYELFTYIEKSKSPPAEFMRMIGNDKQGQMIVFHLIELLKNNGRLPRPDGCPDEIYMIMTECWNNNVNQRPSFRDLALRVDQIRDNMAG

`CNC(=O)c1nnc(Nc2ccccn2)cc1Nc1ccccc1S(C)(=O)=O`: the Ratio IC50 was 690 in the data set listed under Homo sapiens [1], 270 in the data set filed under Homo sapiens [2] and 210 in the data set listed under Homo sapiens [3].
For `CNC(=O)c1nnc(NC(=O)C2CC2)cc1Nc1cccc(-c2ncn(C)n2)c1OC`, the outcome in the data set with Mus musculus [4], with Mus musculus [5], with Mus musculus [6] and in the data set with Mus musculus [8] was Active. Moreover, the Activity result in the data set on Mus musculus [7], in the data set with Mus musculus [9], in the data set with Mus musculus [10], with Mus musculus [11], in the data set with Mus musculus [12] and in the data set with Mus musculus [13] was “Dose-dependent effect” in each case. Also, in the data set with Mus musculus [14], the Activity entry was “Dose-dependent effect”.
Regarding `[2H]C([2H])([2H])NC(=O)c1nnc(Nc2ccccn2)cc1Nc1ccccc1S(C)(=O)=O`, the IC50 on JAK3/JAK1 was 5700 nM; in [15], greater than 10000 nM; in data set [16] it was 2700 nM.
Consider `CNC(=O)c1cnc(Nc2ccc(C(F)(F)F)cn2)cc1Nc1cccc(-c2ncn(C)n2)c1OC`, for which, in data set [17], the Papp A→B amounted to 1.6 ×10⁻⁶ cm/s. Also, the IC50 was 12 nM on JAK1/TYK2, 700 nM in data set [18], 16000 nM in [19] and 69 nM in [20]. Further, in data set [21], the remaining at 10 min was determined as 78%.

The IC50 is the midpoint of a concentration-inhibition curve.
